Source: article PMC4831585 (Journal of the American Chemical Society, 2015)
Ends that are not written are not given here.

Assays:
G340A-MoaA [1] = molecular target: T1, G340A-MoaA (Staphylococcus aureus, UniProt P69848, G340A); experiment: Abortive SAM cleavage; assay type: biochemical; details: G340A-MoaA with 11-mer wt peptide, 5′-dA vs cPMP amounts; triplicate, SD
wt-MoaA [2] = molecular target: T2, wt-MoaA (Staphylococcus aureus, UniProt P69848); experiment: Abortive SAM cleavage; assay type: biochemical; details: 5′-dA vs cPMP amounts, triplicate, SD
MoaA G340A = molecular target: T3, MoaA G340A (Staphylococcus aureus, UniProt P69848, G340A); experiment: Anaerobic ITC, G340A-MoaA; assay type: binding
T3 sequence (P69848 1-340 G340A): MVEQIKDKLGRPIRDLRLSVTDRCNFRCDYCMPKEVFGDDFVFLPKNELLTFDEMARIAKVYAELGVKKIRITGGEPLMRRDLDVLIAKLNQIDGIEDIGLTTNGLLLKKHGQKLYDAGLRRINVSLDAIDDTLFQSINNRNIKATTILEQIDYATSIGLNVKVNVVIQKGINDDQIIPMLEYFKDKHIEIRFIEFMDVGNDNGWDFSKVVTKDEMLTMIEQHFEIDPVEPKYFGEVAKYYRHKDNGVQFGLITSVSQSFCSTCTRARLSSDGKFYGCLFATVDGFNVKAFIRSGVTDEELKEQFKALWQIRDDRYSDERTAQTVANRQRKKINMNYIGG
Outline: (§1)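 His6-tagged S. aureus MoaA (wild type or GG-motif point mutants) was expressed in E. coli, purified and reconstituted anaerobically. […] Run as 29 injections at 24 °C, 307 rpm, with degassed buffer-only control titration.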

MoaA GG-motif mutants = experiment: MoaA/MoaC coupled assay / peptide rescue, MoaA GG-motif mutants; assay type: biochemical, Staphylococcus aureus; details: for increase of Km over wt-MoaA: GG-motif mutants with 500 μM 11-mer peptide vs wt-MoaA
MoaA G339A = MoaA G339A (Staphylococcus aureus, UniProt P69848, G339A); experiment: Anaerobic ITC, G339A-MoaA; assay type: binding
Outline: as §1

G340A-MoaA [3] = molecular target: T1, G340A-MoaA; experiment: MoaA/MoaC coupled assay; assay type: biochemical; details: for activity restoration lower than the 11-mer peptide: G340A-MoaA, peptide 200 μM (Figure 4A)
wt-MoaA [4] = molecular target: T2, wt-MoaA; experiment: Anaerobic ITC, wt-MoaA; assay type: binding
Outline: as §1

wt-MoaA [5] = molecular target: T2, wt-MoaA; details: [3′-D]GTP vs GTP as substrate; wt-MoaA reaction; cited from earlier work
R330A/K331A/K332A-MoaA = R330A/K331A/K332A-MoaA (Staphylococcus aureus, UniProt P69848, K331A/K332A/R330A); experiment: MoaA/MoaC coupled assay / peptide rescue, R330A/K331A/K332A-MoaA; assay type: biochemical; details: for activity restoration by peptide: peptide 200 μM (Figure 4A)
D198A-MoaA = D198A-MoaA (Staphylococcus aureus, UniProt P69848, D198A); assay type: biochemical; details: without peptide; coupled assay
[6] = with 500 μM 11-mer wt peptide, coupled assay with MoaC, pH 7.6, 25 °C

Q: What does the source list for `Nc1nc2c(ncn2[C@@H]2O[C@H](COP(=O)(O)OP(=O)(O)OP(=O)(O)O)[C@@H](O)[C@H]2O)c(=O)[nH]1` [GTP, Guanosine 5′-triphosphate]?
A: uncoupling (abortive SAM cleavage relative to cPMP formation) (G340A-MoaA [1]): 8.2 ± 4.8%; uncoupling (abortive SAM cleavage relative to cPMP formation) (wt-MoaA [2]): 4.1 ± 2.7%; Kd (MoaA G340A): 5.2 ± 2.3 µM; increase of Km over wt-MoaA (MoaA GG-motif mutants): 2–17 fold; Kd (MoaA G339A): 0.46 ± 0.01 µM; Km (G340A-MoaA [3]; [6]): 7.7 ± 3.8 µM; kcat (G340A-MoaA [3]; [6]): 0.000783 ± 5e-05 s⁻¹; Kd (wt-MoaA [4]): 5 ± 3 µM

Q: Which Kd (MoaA G340A) does the source give for `C[S+](CC[C@H](N)C(=O)[O-])C[C@H]1O[C@@H](n2cnc3c(N)ncnc32)[C@H](O)[C@@H]1O` (stereo partly drawn) [SAM, S-adenosyl-L-methionine] here?
A: > 90 µM

Q: And the “increase of Km over wt-MoaA” value (MoaA GG-motif mutants)?
A: 7–18 fold

Q: And the Kd (MoaA G339A)?
A: > 90 µM

Q: And the Km (G340A-MoaA [3]; [6])?
A: 37 ± 14 µM

Q: What about the Kd (wt-MoaA [4]) of the same molecule?
A: 1.7 ± 0.6 µM

Q: With `[2H][C@@]1(O)[C@@H](COP(=O)(O)OP(=O)(O)OP(=O)(O)O)O[C@@H](n2cnc3c(=O)[nH]c(N)nc32)[C@@H]1O` [[3′-D]GTP] as the molecule, how does the “uncoupling (abortive SAM cleavage relative to cPMP formation)” value (G340A-MoaA [1]) read?
A: 25 ± 6.7%

Q: And the “uncoupling (abortive SAM cleavage relative to cPMP formation)” value (wt-MoaA [2])?
A: 5.5 ± 3.0%

Q: And the KIE (wt-MoaA [5])?
A: 1.28 ± 0.05

Q: Which results are given for INMNYIGG [8-mer]?
A: activity restoration by peptide (R330A/K331A/K332A-MoaA): No significant activity restoration; activity restoration lower than the 11-mer peptide (G340A-MoaA [3]; coupled assay): 10 fold

Q: For NYIGG [5-mer], which “activity restoration by peptide” value (R330A/K331A/K332A-MoaA) is on record?
A: No significant activity restoration

Q: And the “activity restoration lower than the 11-mer peptide” value (G340A-MoaA [3]; coupled assay)?
A: 100 fold

Q: For RKKINMNYIGA, which “restoration of MoaA activity by GG-motif mutated peptide” value (MoaA GG-motif mutants; even at 1.0 mM peptide concentration, coupled assay (Figure 3A)) is on record?
A: did not restore the MoaA activity

Q: Which results are given for RKKINMNYIGG [11-mer wt peptide]?
A: Kd (R330A/K331A/K332A-MoaA; Kd (peptide titration, figure legend), Figure 4B, nonlinear fit to Hill equation): 172 µM; Kd (G340A-MoaA [3]; KD (peptide titration, figure legend), Figure 3C, nonlinear fit to the Hill equation, coupled assay): 151 µM

B1: D198A-MoaA: S. aureus MoaA variant with D198A mutation in Loop 14 (protein)
chain: MVEQIKDKLGRPIRDLRLSVTDRCNFRCDYCMPKEVFGDDFVFLPKNELLTFDEMARIAKVYAELGVKKIRITGGEPLMRRDLDVLIAKLNQIDGIEDIGLTTNGLLLKKHGQKLYDAGLRRINVSLDAIDDTLFQSINNRNIKATTILEQIDYATSIGLNVKVNVVIQKGINDDQIIPMLEYFKDKHIEIRFIEFMAVGNDNGWDFSKVVTKDEMLTMIEQHFEIDPVEPKYFGEVAKYYRHKDNGVQFGLITSVSQSFCSTCTRARLSSDGKFYGCLFATVDGFNVKAFIRSGVTDEELKEQFKALWQIRDDRYSDERTAQTVANRQRKKINMNYIGG
Q: With B1 as the molecule, how does the “activity of mutant relative to wt-MoaA” value (D198A-MoaA) read?
A: 8 % the activity of wt-MoaA

B2: R330A/K331A/K332A-MoaA (protein)
chain: MVEQIKDKLGRPIRDLRLSVTDRCNFRCDYCMPKEVFGDDFVFLPKNELLTFDEMARIAKVYAELGVKKIRITGGEPLMRRDLDVLIAKLNQIDGIEDIGLTTNGLLLKKHGQKLYDAGLRRINVSLDAIDDTLFQSINNRNIKATTILEQIDYATSIGLNVKVNVVIQKGINDDQIIPMLEYFKDKHIEIRFIEFMDVGNDNGWDFSKVVTKDEMLTMIEQHFEIDPVEPKYFGEVAKYYRHKDNGVQFGLITSVSQSFCSTCTRARLSSDGKFYGCLFATVDGFNVKAFIRSGVTDEELKEQFKALWQIRDDRYSDERTAQTVANRQAAAINMNYIGG
Q: Which “activity of mutant relative to wt-MoaA” value (R330A/K331A/K332A-MoaA; without peptide) does the source give for B2 here?
A: 8 % the activity of wt-MoaA
